In ChEMBL document CHEMBL5712072, “Epigenetic targeting of Hedgehog pathway transcriptional output through BET bromodomain inhibition” (Nat Med, 2014):
Activity calls are given as the source filed them. The calls are words filed in the database; no cut-off is given here.

Columns and labels:
MEF [1] = experiment: Downregulation of Gli transcription in Sufu-/- MEF cells by immunoblot analysis; assay type: functional, cell-based; settings: Mus musculus
In short: (§1)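 Sufu−/− MEFs exposed to DMSO or 1 uM of JQ1, GDC-0449, LDE225 or SANT-1; RIPA lysis 30min on ice, cleared 13000rpm 15min 4°C; SDS-PAGE immunoblot with anti-GLI1, β-tubulin as loading control.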

MEF [2] = experiment: Downregulation of Gli1 protein expression in Sufu-/- MEF cells by immunoblot analysis; assay type: functional, cell-based; settings: Mus musculus; in short: as §1
[3] = molecular target: Zinc finger protein GLI2 (Homo sapiens) (UniProt P10070); experiment: Inhibition of human GLI2 expressed in Hh-Light2 cells assessed as reduction in Gli1 mRNA expression level by qRT-PCR analysis; assay type: cell-based
In short: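 Hh-Light2 cells transiently transfected (Turbofect) with full-length murine HA-Gli2-FL or N-terminally truncated human Myc-GLI2-DN; drugs (1 uM JQ1, GDC-0449, LDE225 or SANT-1) added 24hr post-transfection; Gli1 mRNA by SYBR Green qRT-PCR; mean of triplicates ± SD.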

[4] = molecular target: Bromodomain-containing protein 4 (Mus musculus) (UniProt Q9ESU6); experiment: Inhibition of BRD4 in mouse Hh-Light2 cells assessed as Gli1 mRNA level by qRT-PCR analysis
[5] = molecular target: Bromodomain-containing protein 4 (Mus musculus) (UniProt Q9ESU6); experiment: Inhibition of BRD4 in mouse Hh-Light2 cells assessed as inhibition in Gli1 protein level by immunoblot analysis
Hh-Light2 [6] = experiment: Upregulation of Gli1 mRNA level in […] Hh-Light2 cells at 1 microM by qRT-PCR analysis; assay type: functional, cell-based
In short: (§2)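 Hh-Light2 (mouse 3T3 Gli-luciferase reporter line) cells were stimulated with Shh-N conditioned medium or SAG, alone or with JQ1 1 uM. Gli1, Gli2, Ptch1, Sufu, Smo and Brd4 mRNA were measured by SYBR Green qRT-PCR. Values are mean of triplicates ± SD.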

Hh-Light2 [7] = experiment: Upregulation of Ptch1 mRNA level in […] Hh-Light2 cells at 1 microM by qRT-PCR analysis; assay type: functional, cell-based; in short: as §2
Hh-Light2 [8] = experiment: Upregulation of Gli2 mRNA level in […] Hh-Light2 cells at 1 microM by qRT-PCR analysis; assay type: functional, cell-based; in short: as §2
Hh-Light2 [9] = experiment: Upregulation of Smo mRNA level in […] Hh-Light2 cells at 1 microM by qRT-PCR analysis; assay type: functional, cell-based; in short: as §2
Hh-Light2 [10] = experiment: Upregulation of Sufu mRNA level in […] Hh-Light2 cells at 1 microM by qRT-PCR analysis; assay type: functional, cell-based; in short: as §2
Hh-Light2 [11] = experiment: Downregulation of Brd4 mRNA level in […] Hh-Light2 cells at 1 microM by qRT-PCR analysis; assay type: functional, cell-based; in short: as §2
[12] = molecular target: Bromodomain-containing protein 4 (Danio rerio) (UniProt F1R5H6); experiment: Inhibition of BRD4 in danio rerio assessed as decrease in GFP mRNA expression level by qRT-PCR analysis
Danio rerio = organism: Danio rerio; experiment: Effect on heat shock treated transgenic zebra fish assessed as increase in eye diameter; assay type: functional, organism-based
In short: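 Tg(hsp70l:shha-EGFP)+/− x TL embryos were heat shocked at 38 °C for 15 min at the 8-somite stage, then placed directly in JQ1 (0.6 or 6.0 um) or DMSO. At […] embryos were sorted GFP+/− into fresh drug. Eye dorsal axis length was scored at 56 hpf, n=12 per group; Student's t-test.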

MEF [13] = experiment: Downregulation of Gli1 mRNA level in Sufu-/- MEF cells at 1 microM by qRT-PCR analysis; assay type: functional, cell-based; settings: Mus musculus
In short: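 Sufu−/− MEFs were treated with DMSO or inhibitors at 1 uM, and Gli1/Gli2 mRNA was measured by SYBR Green qRT-PCR (mean of triplicates ± SD). A time course with JQ1 1 uM included a 3 h point.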

MEF [14] = experiment: Downregulation of Gli2 transcription in Sufu-/- MEF cells at 1 microM by […] analysis; assay type: functional, cell-based; settings: Mus musculus
MEF [15] = experiment: Downregulation of BRD4 mRNA level in Sufu-/- MEF cells by qRT-PCR analysis; assay type: functional, cell-based; settings: Mus musculus
Hh-Light2 [16] = experiment: Inhibition of full length murine Gli2 expressed in […] Hh-Light2 cells assessed as reduction in mRNA level at 1 microM by qRT-PCR analysis; assay type: cell-based; settings: Mus musculus
In short: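 Hh-Light2 cells were transiently transfected with HA-Gli2-FL using Turbofect and treated 24 h later with 1 uM JQ1, GDC-0449, LDE225 or SANT-1. Gli1 mRNA was measured by qRT-PCR. Values are mean of triplicates ± SD.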

Hh-Light2 [17] = experiment: Upregulation of Ptch1 mRNA level in […] Hh-Light2 cells transfected with full length murine Gli2 by RT-PCR analysis; assay type: functional, cell-based; settings: dose 1.0 µM
In short: (§3)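 Hh-Light2 cells were transiently transfected with HA-Gli2-FL (murine) or Myc-GLI2-DN (N-terminally truncated human) and treated with drugs 24 h post-transfection. Ptch1 mRNA was measured by qRT-PCR. Values are mean of triplicates ± SD.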

Hh-Light2 [18] = experiment: Upregulation of Ptch1 mRNA level in […] Hh-Light2 cells transfected with […] GlI2 by RT-PCR analysis; assay type: functional, cell-based; settings: dose 1.0 µM; in short: as §3
Med1 [19] = experiment: Downregulation of Gli1mRNA expression in […] Med1 cells at 1 microM by qRT-PCR analysis; assay type: functional, cell-based
In short: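 Med1-MB cells were treated with JQ1 1 uM, and Gli1 mRNA was measured by SYBR Green qRT-PCR. Values are mean of triplicates ± SD.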

Medulloblastoma cell [20] = experiment: Downregulation of Smo mRMA expression in […] Medulloblastoma cell expressing wildtype SMO at 1 microM by qRT-PCR analysis; assay type: functional, cell-based
In short: (§4)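 SmoWT-MB cells were treated with JQ1 at 1 uM (GDC-0449 or LDE225 at 0.1 uM as comparators). Gli1, Gli2, Smo, Sufu and Brd4 mRNA were measured by SYBR Green quantitative RT-PCR. Values are mean of triplicates ± SD.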

Medulloblastoma cell [21] = experiment: Downregulation of sufu mRMA expression in […] Medulloblastoma cell expressing wildtype SMO at 1 microM by qRT-PCR analysis; assay type: functional, cell-based; in short: as §4
Medulloblastoma cell [22] = experiment: Downregulation of BRD4 mRMA expression in […] Medulloblastoma cell expressing wildtype SMO at 1 microM by qRT-PCR analysis; assay type: functional, cell-based; in short: as §4
Medulloblastoma cell [23] = experiment: Cytotoxicity in Ptch-mutated in […] medulloblastoma cells expressing wildtype SMO by CellTiter-Glo analysis; assay type: functional, cell-based
[24] = Cytotoxicity in Ptch-mutated human Med1 cells expressing wildtype SMO by CellTiter-Glo analysis; assay type: functional, cell-based
Medulloblastoma cell [25] = experiment: Antiproliferative activity against in […] medulloblastoma cells expressing SmoWT-MB cells from mouse assessed as cell proliferation by EdU analysis; assay type: functional, cell-based
In short: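 SmoWT-MB cells given 0.1uM GDC-0449 or LDE225 (or JQ1 1 uM); 10uM EdU added for final 6-8hrs; EdU+ cells detected by Click-iT flow cytometry or imaging, DAPI counterstain; proliferation index = EdU+/DAPI+ cells; group means ± SD.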

[26] = Toxicity in NSG mouse xenografted with Med1 cells assessed as survival of mouse at 50 mg/kg/day, ip; assay type: organism-based; settings: in vivo
In short: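 Med1-MB cells carrying luciferase, 0.5x10e6, were injected into the cerebellum of NSG mice. After engraftment was confirmed, mice were randomized to JQ1 50 mg/kg IP daily or vehicle until euthanasia was required, and survival was recorded.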

Med1 [27] = experiment: Antitumor activity in […] Med1 cells xenografted in NSG mouse assessed as reduction in tumor growth at 50 mg/kg/day, ip; assay type: functional, organism-based
In short: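 Med1-MB cells carrying a lentiviral luciferase reporter, 2x10e6 injected into the flank of 4-6 week old NSG mice. After engraftment was confirmed, mice were randomized to JQ1 50 mg/kg IP daily or vehicle. Tumor growth was followed by IVIS imaging as average radiance; tumor size was also recorded at day 21 of treatment.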

Medulloblastoma cell [28] = experiment: Antitumor activity in […] medulloblastoma cells expressing SmoD477G mutant xenografted in NSG mouse assessed as decrease in tumor growth at 50 mg/kg/day, ip; assay type: functional, organism-based
In short: (§5)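 SmoWT-MB or SmoD477G-MB cells, 2x10e6 per flank, injected into both flanks of 4-6 week old NSG mice. After engraftment mice were randomized to vehicle, JQ1 50 mg/kg IP qd or GDC-0449 100 mg/kg PO qd until euthanasia was required. Tumor growth was measured by caliper; data are group means ± S.E.M.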

Medulloblastoma cell [29] = experiment: Antitumor activity in […] medulloblastoma expressing wildtype SMO xenografted in NSG mouse assessed as reduction in tumor growth at 50 mg/kg/day, ip; assay type: functional, organism-based; in short: as §5
Medulloblastoma cell [30] = experiment: Induction of apoptosis in human wildtype SMO expressing medulloblastoma cells assessed as viable cells by annexin-V/PI staining based flow cytometric analysis (reference value: 74.9%); assay type: functional
Medulloblastoma cell [31] = experiment: Induction of apoptosis in human wildtype SMO expressing medulloblastoma cells assessed as early apoptotic cells by annexin-V/PI staining based flow cytometric analysis (reference value: 0.59%); assay type: functional
[32] = Induction of apoptosis in human Med1 cells assessed as viable cells by annexin-V/PI staining based flow cytometric analysis (reference value: 96.4%); assay type: functional, Medulloblastoma cell
[33] = Induction of apoptosis in human Med1 cells assessed as early apoptotic cells by annexin-V/PI staining based flow cytometric analysis (reference value: 1.09%); assay type: functional, Medulloblastoma cell
[34] = Induction of apoptosis in human Med1 cells assessed as late apoptotic cells by annexin-V/PI staining based flow cytometric analysis (reference value: 0.60%); assay type: functional, Medulloblastoma cell
[35] = Induction of apoptosis in human Med1 cells assessed as necrotic cells by annexin-V/PI staining based flow cytometric analysis (reference value: 1.87%); assay type: functional, Medulloblastoma cell
Med1 [36] = experiment: Induction of cell cycle arrest in […] Med1 cells assessed as increased accumulation of cells in G1 phase by PI staining based FACS analysis; assay type: functional
In short: (§6)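 Med1-MB cells were treated with JQ1, fixed in 70% ethanol for 30 min at 4 °C, and stained with PI plus RNase A at 37 °C for 45 min. Cells were filtered through 70 um mesh, and cell-cycle distribution was read by FACS.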

Med1 [37] = experiment: Induction of cell cycle arrest in […] Med1 cells assessed as decreased accumulation of cells in S phase by PI staining based FACS analysis; assay type: functional; in short: as §6
Medulloblastoma cell [38] = experiment: Antiproliferation of […] Hh driven medulloblastoma cells […] by cell titre glo assay; assay type: functional, cell-based
Medulloblastoma cell [39] = experiment: Antiproliferation of human Hh driven medulloblastoma cells by cell titre glo assay; assay type: functional, cell-based
Medulloblastoma cell [40] = experiment: Induction of apoptosis in mouse wildtype SMO expressing medulloblastoma cells assessed as necrotic cells by annexin-V/PI staining based flow cytometric analysis (reference value: 22%)
Medulloblastoma cell [41] = experiment: Induction of apoptosis in mouse wildtype SMO expressing medulloblastoma cells assessed as late apoptotic cells by annexin-V/PI staining based flow cytometric analysis (reference value: 2.5%)

Chain of Zinc finger protein GLI2 (Homo sapiens) (P10070 whole entry, the tested form may be a part): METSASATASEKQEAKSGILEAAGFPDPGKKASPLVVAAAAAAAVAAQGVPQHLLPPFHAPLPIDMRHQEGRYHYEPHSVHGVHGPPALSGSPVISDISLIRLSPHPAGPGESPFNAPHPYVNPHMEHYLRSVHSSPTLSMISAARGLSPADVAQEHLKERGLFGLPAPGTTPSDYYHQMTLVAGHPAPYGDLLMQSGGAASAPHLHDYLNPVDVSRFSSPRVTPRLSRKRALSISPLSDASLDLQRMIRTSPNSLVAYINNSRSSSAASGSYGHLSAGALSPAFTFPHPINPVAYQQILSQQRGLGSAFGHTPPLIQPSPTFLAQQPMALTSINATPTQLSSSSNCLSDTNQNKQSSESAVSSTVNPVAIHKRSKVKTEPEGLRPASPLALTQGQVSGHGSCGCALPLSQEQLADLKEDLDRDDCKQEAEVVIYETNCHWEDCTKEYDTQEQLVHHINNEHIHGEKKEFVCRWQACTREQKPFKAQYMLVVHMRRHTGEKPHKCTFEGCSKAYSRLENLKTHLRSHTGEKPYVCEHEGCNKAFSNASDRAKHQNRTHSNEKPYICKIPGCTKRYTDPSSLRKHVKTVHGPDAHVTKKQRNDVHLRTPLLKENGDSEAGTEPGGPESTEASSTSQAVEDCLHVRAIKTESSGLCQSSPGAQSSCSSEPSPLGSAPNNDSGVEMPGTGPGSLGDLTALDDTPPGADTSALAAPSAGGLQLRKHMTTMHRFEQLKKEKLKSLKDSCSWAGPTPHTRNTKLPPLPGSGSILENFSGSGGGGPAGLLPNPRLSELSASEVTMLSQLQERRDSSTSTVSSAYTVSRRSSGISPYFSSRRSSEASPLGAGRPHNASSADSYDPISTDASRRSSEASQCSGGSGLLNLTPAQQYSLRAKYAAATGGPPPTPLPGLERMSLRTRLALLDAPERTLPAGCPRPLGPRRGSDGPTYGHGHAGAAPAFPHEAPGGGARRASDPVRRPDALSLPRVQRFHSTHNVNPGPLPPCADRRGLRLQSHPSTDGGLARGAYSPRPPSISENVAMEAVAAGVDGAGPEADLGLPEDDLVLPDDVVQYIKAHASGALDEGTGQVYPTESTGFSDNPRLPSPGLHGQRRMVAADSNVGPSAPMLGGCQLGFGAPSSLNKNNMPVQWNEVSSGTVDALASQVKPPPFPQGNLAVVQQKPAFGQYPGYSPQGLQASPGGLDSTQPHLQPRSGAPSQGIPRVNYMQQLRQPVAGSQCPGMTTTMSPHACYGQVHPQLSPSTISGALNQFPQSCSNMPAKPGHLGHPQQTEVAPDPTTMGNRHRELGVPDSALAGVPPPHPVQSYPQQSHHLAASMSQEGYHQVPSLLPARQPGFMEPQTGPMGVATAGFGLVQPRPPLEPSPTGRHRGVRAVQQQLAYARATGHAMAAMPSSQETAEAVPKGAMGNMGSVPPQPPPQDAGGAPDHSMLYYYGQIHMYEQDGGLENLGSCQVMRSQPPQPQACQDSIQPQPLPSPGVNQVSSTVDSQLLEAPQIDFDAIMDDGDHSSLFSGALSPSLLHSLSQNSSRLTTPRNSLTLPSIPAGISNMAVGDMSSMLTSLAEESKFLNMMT
Chain of Bromodomain-containing protein 4 (Danio rerio) (F1R5H6 whole entry): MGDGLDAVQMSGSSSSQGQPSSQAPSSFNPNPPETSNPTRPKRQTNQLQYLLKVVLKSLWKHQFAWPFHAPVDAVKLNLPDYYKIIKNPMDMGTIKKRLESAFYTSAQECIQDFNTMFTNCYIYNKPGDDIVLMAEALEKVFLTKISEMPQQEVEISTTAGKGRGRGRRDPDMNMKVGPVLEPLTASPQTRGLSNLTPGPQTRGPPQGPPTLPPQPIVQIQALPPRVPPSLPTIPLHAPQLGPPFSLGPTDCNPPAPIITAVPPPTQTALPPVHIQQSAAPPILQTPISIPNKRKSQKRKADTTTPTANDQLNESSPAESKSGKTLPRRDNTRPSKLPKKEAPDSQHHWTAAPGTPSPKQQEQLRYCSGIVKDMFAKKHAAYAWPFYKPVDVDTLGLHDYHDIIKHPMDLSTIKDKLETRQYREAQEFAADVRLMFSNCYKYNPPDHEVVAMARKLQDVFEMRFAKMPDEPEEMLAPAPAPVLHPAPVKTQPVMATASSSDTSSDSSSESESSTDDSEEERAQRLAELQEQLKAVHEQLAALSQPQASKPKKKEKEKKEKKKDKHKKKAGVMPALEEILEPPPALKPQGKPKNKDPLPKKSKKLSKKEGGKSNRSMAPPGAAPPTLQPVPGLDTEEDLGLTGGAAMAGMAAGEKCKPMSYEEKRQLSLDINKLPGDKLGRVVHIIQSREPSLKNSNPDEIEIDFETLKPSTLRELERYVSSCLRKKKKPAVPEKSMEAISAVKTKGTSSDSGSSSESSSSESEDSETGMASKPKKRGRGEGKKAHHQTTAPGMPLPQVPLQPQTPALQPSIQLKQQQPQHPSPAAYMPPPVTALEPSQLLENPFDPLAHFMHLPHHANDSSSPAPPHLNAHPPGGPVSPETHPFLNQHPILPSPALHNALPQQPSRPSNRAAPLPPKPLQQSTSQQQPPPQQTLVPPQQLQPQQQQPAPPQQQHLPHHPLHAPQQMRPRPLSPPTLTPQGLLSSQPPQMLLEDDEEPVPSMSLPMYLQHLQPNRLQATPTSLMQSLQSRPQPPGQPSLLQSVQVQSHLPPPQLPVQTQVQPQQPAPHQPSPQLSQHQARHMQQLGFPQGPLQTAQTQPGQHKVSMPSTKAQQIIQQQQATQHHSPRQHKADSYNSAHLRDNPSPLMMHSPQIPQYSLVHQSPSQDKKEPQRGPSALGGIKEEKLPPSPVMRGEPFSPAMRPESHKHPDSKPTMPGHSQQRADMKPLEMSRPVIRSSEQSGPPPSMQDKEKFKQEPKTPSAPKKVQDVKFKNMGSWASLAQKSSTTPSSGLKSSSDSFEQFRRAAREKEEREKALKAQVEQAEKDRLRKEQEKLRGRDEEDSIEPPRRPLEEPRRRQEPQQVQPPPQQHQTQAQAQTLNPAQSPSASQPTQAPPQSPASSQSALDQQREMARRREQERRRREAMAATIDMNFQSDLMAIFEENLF

Cc1nn(-c2ccccc2)c(C)c1/C=N/N1CCN(Cc2ccccc2)CC1
Activity (MEF [1]): inactive | Activity (MEF [2]): inactive | inhibition [3]: inactive | inhibition [4]: Active | inhibition [5]: Active

Cc1sc2c(c1C)C(c1ccc(Cl)cc1)=N[C@@H](CC(=O)OC(C)(C)C)c1nnc(C)n1-2
Activity (Hh-Light2 [6]): Active | Activity (Hh-Light2 [7]): Active | Activity (Hh-Light2 [8]): Active | Activity (Hh-Light2 [9]): Active | Activity (Hh-Light2 [10]): inactive | Activity (Hh-Light2 [11]): inactive | inhibition [12]: Active | Activity (Danio rerio): Active | Activity (MEF [13]): Active | Activity (MEF [14]): Active | Activity (MEF [15]): inactive | inhibition (Hh-Light2 [16]): Active | Activity (Hh-Light2 [17]): inactive | Activity (Hh-Light2 [18]): Active | Activity (Med1 [19]): Active | Activity (Medulloblastoma cell [20]): Active | Activity (Medulloblastoma cell [21]): Active | Activity (Medulloblastoma cell [22]): Active | IC50 (Medulloblastoma cell [23]): ~50 nM | IC50 [24]: ~50 nM | Activity (Medulloblastoma cell [25]): Active | Activity [26]: Non-Toxic | Activity (Med1 [27]): Active | Activity (Medulloblastoma cell [28]): Active | Activity (Medulloblastoma cell [29]): Active | Activity (Medulloblastoma cell [30]): 39.2% | Activity (Medulloblastoma cell [31]): 0.64% | Activity [32]: 87.9% | Activity [33]: 0.35% | Activity [34]: 1.61% | Activity [35]: 10.1% | Activity (Med1 [36]): Active | Activity (Med1 [37]): Active | Activity (Medulloblastoma cell [38]): Active | Activity (Medulloblastoma cell [39]): Active | Activity (Medulloblastoma cell [40]): 54.7% | Activity (Medulloblastoma cell [41]): 5.44%
